Columns and labels:
SMMC-7721 [1] = assay: Induction of apoptosis in human SMMC7721 cells assessed as late apoptotic cells level at 10 uM incubated for 24 hrs by Annexin V-FITC/PI dual staining based flow cytometry (reference value: 0.88%); type: functional
Summary of the method: (§1)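 CNE2 and SMMC-7721 cells were treated for 24 h at 0, 5, 10 or 30 µM, or at 0, 10, 20 or 50 µM depending on compound. Cells were stained with Annexin V-FITC/propidium iodide and quantified by flow cytometry. Apoptotic cells were counted as AV+/PI− (lower right) plus AV+/PI+ (upper right) quadrants.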

SMMC-7721 [2] = assay: Induction of apoptosis in human SMMC7721 cells assessed as viable cells level at 30 uM incubated for 24 hrs by Annexin V-FITC/PI dual staining based flow cytometry (reference value: 95.3%); type: functional; summary of the method: as §1
CNE-2 [3] = assay: Induction of cell cycle arrest in human CNE2 cells assessed as accumulation at subG1 phase at 30 uM incubated for 24 hrs by propidium iodide staining based flow cytometry (reference value: 0.55%); type: functional
CNE-2 [4] = assay: Induction of cell cycle arrest in human CNE2 cells assessed as accumulation at G2/M phase incubated for 24 hrs by propidium iodide staining based flow cytometry; type: functional
SMMC-7721 [5] = assay: Induction of apoptosis in human SMMC7721 cells incubated for 24 hrs by Annexin V-FITC/PI dual staining based flow cytometry; type: functional, cell-based; summary of the method: as §1
CNE-2 [6] = assay: Induction of apoptosis in human CNE2 cells assessed as early apoptotic cells level at 5 uM incubated for 24 hrs by Annexin V-FITC/PI dual staining based flow cytometry (reference value: 3.56%); type: functional; summary of the method: as §1
SMMC-7721 [7] = assay: Induction of cell cycle arrest in human SMMC7721 cells assessed as accumulation at G0-G1 phase at 5 uM incubated for 24 hrs by propidium iodide staining based flow cytometry (reference value: 64.1%); type: functional
SMMC-7721 [8] = assay: Induction of apoptosis in human SMMC7721 cells assessed as late apoptotic cells level at 5 uM incubated for 24 hrs by Annexin V-FITC/PI dual staining based flow cytometry (reference value: 0.88%); type: functional; summary of the method: as §1
SMMC-7721 [9] = assay: Induction of apoptosis in human SMMC7721 cells assessed as viable cells level at 10 uM incubated for 24 hrs by Annexin V-FITC/PI dual staining based flow cytometry (reference value: 95.3%); type: functional; summary of the method: as §1
SMMC-7721 [10] = assay: Induction of cell cycle arrest in human SMMC7721 cells assessed as accumulation at subG1 phase at 5 uM incubated for 24 hrs by propidium iodide staining based flow cytometry (reference value: 0.33%); type: functional
CNE-2 [11] = assay: Induction of cell cycle arrest in human CNE2 cells assessed as accumulation at G2/M phase at 5 uM incubated for 24 hrs by propidium iodide staining based flow cytometry (reference value: 19.8%); type: functional
SMMC-7721 [12] = assay: Induction of apoptosis in human SMMC7721 cells assessed as early apoptotic cells level at 10 uM incubated for 24 hrs by Annexin V-FITC/PI dual staining based flow cytometry (reference value: 1.36%); type: functional; summary of the method: as §1
CNE-2 [13] = assay: Induction of cell cycle arrest in human CNE2 cells assessed as accumulation at S phase at 5 uM incubated for 24 hrs by propidium iodide staining based flow cytometry (reference value: 10.3%); type: functional
SMMC-7721 [14] = assay: Induction of apoptosis in human SMMC7721 cells assessed as early apoptotic cells level at 30 uM incubated for 24 hrs by Annexin V-FITC/PI dual staining based flow cytometry (reference value: 1.36%); type: functional; summary of the method: as §1
CNE-2 [15] = assay: Induction of cell cycle arrest in human CNE2 cells assessed as accumulation at G0-G1 phase at 5 uM incubated for 24 hrs by propidium iodide staining based flow cytometry (reference value: 69.3%); type: functional
CNE-2 [16] = assay: Induction of apoptosis in human CNE2 cells assessed as early apoptotic cells level at 30 uM incubated for 24 hrs by Annexin V-FITC/PI dual staining based flow cytometry (reference value: 3.56%); type: functional; summary of the method: as §1
A549 = assay: Anticancer activity against human A549 cells assessed as reduction in cell viability incubated for 48 hrs MTT assay; type: functional, cell-based; conditions: A549, 48 h
Summary of the method: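 MTT assay on human hepatocarcinoma SMMC-7721, lung carcinoma A549 and nasopharyngeal carcinoma CNE2 cells, with matrine as comparator and cisplatin as positive control. IC50 is the concentration that lowers optical density of treated cells by 50% versus untreated cells, given as the mean ± SD of three experiments.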

CNE-2 [17] = assay: Induction of apoptosis in human CNE2 cells assessed as early apoptotic cells level at 10 uM incubated for 24 hrs by Annexin V-FITC/PI dual staining based flow cytometry (reference value: 3.56%); type: functional; summary of the method: as §1
CNE-2 [18] = assay: Induction of apoptosis in human CNE2 cells assessed as late apoptotic cells level at 10 uM incubated for 24 hrs by Annexin V-FITC/PI dual staining based flow cytometry (reference value: 1.37%); type: functional; summary of the method: as §1
CNE-2 [19] = assay: Induction of apoptosis in human CNE2 cells assessed as viable cells level at 10 uM incubated for 24 hrs by Annexin V-FITC/PI dual staining based flow cytometry (reference value: 91.6%); type: functional; summary of the method: as §1
CNE-2 [20] = assay: Induction of apoptosis in human CNE2 cells assessed as necrotic cells level at 30 uM incubated for 24 hrs by Annexin V-FITC/PI dual staining based flow cytometry (reference value: 3.43%); type: functional; summary of the method: as §1
SMMC-7721 [21] = assay: Induction of apoptosis in human SMMC7721 cells assessed as necrotic cells level at 10 uM incubated for 24 hrs by Annexin V-FITC/PI dual staining based flow cytometry (reference value: 2.47%); type: functional; summary of the method: as §1
SMMC-7721 [22] = assay: Induction of apoptosis in human SMMC7721 cells assessed as necrotic cells level at 5 uM incubated for 24 hrs by Annexin V-FITC/PI dual staining based flow cytometry (reference value: 2.47%); type: functional; summary of the method: as §1
SMMC-7721 [23] = assay: Induction of cell cycle arrest in human SMMC7721 cells assessed as accumulation at subG1 phase at 30 uM incubated for 24 hrs by propidium iodide staining based flow cytometry (reference value: 0.33%); type: functional

## COc1cc(Cn2cccc2/C=C2\CC[C@@H]3[C@H]4CCCN5CCC[C@@H](CN3C2=O)[C@@H]45)cc(OC)c1
SMMC-7721 [1]
  Activity: 18.5%
SMMC-7721 [2]
  Activity: 46.3%
CNE-2 [3]
  Activity: 4.2%
CNE-2 [4]
  Activity: Dose-dependent effect
SMMC-7721 [5]
  Activity: Dose-dependent effect
CNE-2 [6]
  Activity: 8.79%
SMMC-7721 [7]
  Activity: 63%
SMMC-7721 [8]
  Activity: 4.06%
SMMC-7721 [9]
  Activity: 32.8%
SMMC-7721 [10]
  Activity: 4.95%
CNE-2 [11]
  Activity: 29.5%
SMMC-7721 [12]
  Activity: 42%
CNE-2 [13]
  Activity: 11%
SMMC-7721 [14]
  Activity: 33.1%
CNE-2 [15]
  Activity: 55.2%
CNE-2 [16]
  Activity: 34.6%
A549
  IC50: 8.05 µM
CNE-2 [17]
  Activity: 25.1%
CNE-2 [18]
  Activity: 8.94%
CNE-2 [19]
  Activity: 60.7%
CNE-2 [20]
  Activity: 6.5%
SMMC-7721 [21]
  Activity: 6.65%
SMMC-7721 [22]
  Activity: 4.04%
SMMC-7721 [23]
  Activity: 3.08%
